Data from PubChem BioAssay.
Results filed as inconclusive are left out.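 The calls were made as follows, unless noted: active = cell viability at or below a set limit in both duplicate runs, the limit being the all-compound median minus 4 SD (cut at about 23% in these data, passing the limit was not always enough); inconclusive = no clear call, values can overlap the other calls; inactive = the rest.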

Experiments:
[1] = S. cerevisiae growth inhibition in permissive medium (OD615), pilot counter-assay for S. cerevisiae lifespan shortening project, permissive growth control (AID 705;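 active = growth inhibition above 25% in both replicates, a cutoff set 3 SD above the mean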); conditions: OD615, 24 h, at 10 µM, stronger effect = higher value
Procedure, shortened: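 assay system = Saccharomyces cerevisiae strain carrying genetically modified DeaD replicative-lifespan system | technique = absorbance (optical density) at 615 nm | buffer or medium = permissive raffinose/galactose medium | timing = cells pre-grown 4 h, then 24 h compound exposure, 30 °C humidified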

[2] = S. cerevisiae growth inhibition in restrictive medium, OD615, pilot screen, restrictive growth control, yeast lifespan reduction project (AID 706;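 active = growth inhibition above a set limit, 3 SD over mean compound inhibition, in both replicates, cut at about 43% in these data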;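 also: modified DeaD lifespan yeast strain shifted to restrictive glucose medium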); conditions: OD615, 48 h, at 10 µM, stronger effect = higher value
Procedure, shortened: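 System: modified S. cerevisiae. Buffer or medium: CSMM-D glucose medium. Incubation: 4 h pre-growth plus 48 h compound exposure, 30 °C. Detection: absorbance (optical density) measured at 615 nm.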

[3] = doxorubicin toxicity protection in MRP-1 cells – H69AR cells, CellTiter-Glo, duplicate, MRP-1 activator project, pilot screen (AID 807;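 active = viability increase at or above a cutoff of the median across tested compounds plus 3 SD, cut at about 8.5% in these data, passing the limit was not always enough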;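 also: compound pretreatment 18-22 h then 72 h combined with doxorubicin; 0% = doxorubicin alone and 100% = vehicle without doxorubicin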); conditions: H69AR viability with doxorubicin, CellTiter-Glo luminescence; at 10 µM; stronger effect = higher value
[4] = viability of HCT116 without oncogenic beta-catenin – human colon tumor cells, pilot screen (AID 823); conditions: HCT116 beta-catenin knockout viability, CellTiter-Glo, 60 h; at 10 µM; stronger effect = lower value;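 also: 0% = wells killed by 20 µM Hyamine and 100% = untreated DMSO cell wells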
[5] = viability of PTEN-null HCT116 cells – cell-based, HCT116 clonal line, CellTiter-Glo, pilot screen (AID 824;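 active = viability at or below 27.92% in each of two runs, the all-compound median minus 4 SD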;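 also: 0% = 20 µM Hyamine control and 100% = vehicle cell control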); conditions: HCT116 PTEN-deleted viability, 60 h, at 10 µM, stronger effect = lower value
[6] = RAM pathway blockade in budding yeast – dse1pr::URA3 reporter, 5-FOA selection, pilot screen (AID 869;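 active = inhibition over a set limit, the all-compound mean plus 3 SD, in both replicate runs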;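 also: 0% = DMSO wells with no growth and 100% = 10 µM 1-NA-PP1 with full growth; RAM network block rescues cells from 5-FOA so hits raise OD615 growth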); conditions: S. cerevisiae dse1pr::URA3 5-FOA growth, OD615, 2 d; at 10 µM; stronger effect = higher value; strain carries analog-sensitive mutant Cbk1 kinase
[7] = RAM signaling pathway blockade in yeast – S. cerevisiae, Pdr1DBD-CYC8 efflux-inhibited sensitized strain, primary screen (AID 1298;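 active = RAM network inhibition above 8.4% in each of two replicates, 3 SD over the compound average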;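 also: 0% = DMSO untreated cells without growth and 100% = 10 µM 1-NA-PP1 full growth; higher means more yeast growth rescued from 5-FOA killing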); conditions: S. cerevisiae cbk1-as DSE1-URA3 strain, 5-FOA growth OD615, 2 d; at 50 µM; stronger effect = higher value

CCC(CC)c1nnc(NC(=O)c2c(-c3ccccc3)noc2C)s1
inactive: growth inhibition [1] -10.7% | growth inhibition [2] 3.94% | viability increase [3] -1.44% | viability [4] 90.2% | viability [5] 93.9% | inhibition [6] 0.27% | RAM network inhibition [7] 2.57%

O=C(c1ccco1)c1cn[nH]c1-c1ccc(Cl)cc1O
inactive: growth inhibition [1] -6.04% | growth inhibition [2] -8.45% | viability increase [3] -2.19% | viability [4] 95.6% | viability [5] 83.4% | inhibition [6] 1.42% | RAM network inhibition [7] 0.57%

Cn1c(CCNC(=O)c2ccc(F)cc2)nc2ccccc21
inactive: growth inhibition [1] 0.71% | growth inhibition [2] -11% | viability increase [3] 2.04% | viability [4] 105% | viability [5] 99.7% | inhibition [6] 1.2% | RAM network inhibition [7] 4.26%

COc1cc(OC)c(C2Oc3nc(SC)nnc3-c3ccccc3N2C(C)=O)cc1OC (stereo not drawn)
inactive: growth inhibition [1] 4.06% | growth inhibition [2] -0.66% | viability increase [3] -4.95% | viability [4] 108% | viability [5] 108% | inhibition [6] 3.23% | RAM network inhibition [7] 1.75%

O=C(c1ccccc1C(=O)N1CCN(c2ccccc2F)CC1)N1CCN(c2ccccc2F)CC1
inactive: growth inhibition [1] -6.81% | growth inhibition [2] -15.5% | viability increase [3] -0.42% | viability [4] 61.6% | viability [5] 68.2% | inhibition [6] 1.44% | RAM network inhibition [7] 11.2%

COc1cc(C(=O)Nc2nnc(C)s2)cc(OC)c1OC
inactive: growth inhibition [1] -12.2% | growth inhibition [2] -5.23% | viability increase [3] -2% | viability [4] 95.2% | viability [5] 82.3% | inhibition [6] 2.54% | RAM network inhibition [7] 2.16%

COc1ccc(C2C(C(=O)NCCN(C)C)c3ccccc3C(=O)N2C)cc1OC (stereo not drawn)
inactive: growth inhibition [1] -7.69% | growth inhibition [2] -1.69% | viability increase [3] -0.77% | viability [4] 100% | viability [5] 97.9% | inhibition [6] -0.2% | RAM network inhibition [7] 1.92%

Cc1ccc(S(=O)(=O)c2nc(S(C)(=O)=O)sc2N(C)C)cc1
inactive: growth inhibition [1] 0.44% | growth inhibition [2] -4.42% | viability increase [3] -5.6% | viability [4] 86% | viability [5] 86.9% | inhibition [6] 0.565% | RAM network inhibition [7] 2.51%

CCSc1nnc(NC(=O)CC)s1
inactive: growth inhibition [1] -14.2% | growth inhibition [2] -13.4% | viability increase [3] 1.42% | viability [4] 106% | viability [5] 99% | inhibition [6] 1.21% | RAM network inhibition [7] -0.32%

CCOc1ccccc1NC(=O)CCS(=O)(=O)c1cccc2nonc12
inactive: growth inhibition [1] -15% | growth inhibition [2] -21.8% | viability increase [3] -4.44% | viability [4] 103% | viability [5] 96.3% | inhibition [6] 1.34% | RAM network inhibition [7] 5.48%

Cc1onc(-c2ccccc2Cl)c1C(=O)NCC1CCCO1 (stereo not drawn)
inactive: growth inhibition [1] -0.6% | growth inhibition [2] 3.56% | viability increase [3] -1.44% | viability [4] 88.7% | viability [5] 95.8% | inhibition [6] 1.24% | RAM network inhibition [7] -0.74%

COc1ccccc1CNC(=O)C1COc2ccccc2O1 (stereo not drawn)
inactive: growth inhibition [1] -13.9% | growth inhibition [2] -2.38% | viability increase [3] 0.65% | viability [4] 98.8% | viability [5] 88.5% | inhibition [6] 2.73% | RAM network inhibition [7] 2.77%

COc1ccc(NC(C)=O)cc1NC(=O)CSc1nnc(-c2ccncc2)n1C
inactive: growth inhibition [1] -5.57% | growth inhibition [2] -7.07% | viability increase [3] -1.99% | viability [4] 96.6% | viability [5] 106% | inhibition [6] 0.24% | RAM network inhibition [7] 0.2%

CCOC(=O)N1CCC(N2C(=O)c3ccc(C(=O)NCc4ccc(F)cc4)cc3C2=O)CC1
inactive: growth inhibition [1] -0.31% | growth inhibition [2] -4.59% | viability increase [3] -1.21% | viability [4] 98.1% | viability [5] 100% | inhibition [6] 3.25% | RAM network inhibition [7] 8.97%

COc1ccc(NC(=O)CCCC2=NS(=O)(=O)c3ccccc3N2)cc1
inactive: growth inhibition [1] -8.46% | growth inhibition [2] -7.47% | viability increase [3] -3.01% | viability [4] 103% | viability [5] 99.3% | inhibition [6] 1.23% | RAM network inhibition [7] 3.11%

CCn1c(N)nc2c1c(=O)n(C)c(=O)n2C
inactive: growth inhibition [1] 4.48% | growth inhibition [2] -1.29% | viability increase [3] -1.39% | viability [4] 108% | viability [5] 98.9% | inhibition [6] 0.32% | RAM network inhibition [7] 2.67%

COC(=O)C1=CN(C)C=C(C(=O)OC)C1c1ccc(Cl)cc1Cl
inactive: growth inhibition [1] -12.4% | growth inhibition [2] -10.4% | viability increase [3] -2.14% | viability [4] 85.1% | viability [5] 78.2% | inhibition [6] 3.2% | RAM network inhibition [7] 8.48%

CCN(CCN(C)C)C(=O)Cn1ncc2c1-c1cc(C)ccc1OC2
inactive: growth inhibition [1] -11% | growth inhibition [2] -0.185% | viability increase [3] -0.91% | viability [4] 94.8% | viability [5] 102% | inhibition [6] 2.43% | RAM network inhibition [7] 2.3%

CC1(C)CC(=O)C2=C(C1)Nc1ccccc1NC2c1cccnc1 (stereo not drawn)
inactive: growth inhibition [1] 7.14% | growth inhibition [2] 1.02% | viability increase [3] -3.43% | viability [4] 96.1% | viability [5] 93.6% | inhibition [6] -0.195% | RAM network inhibition [7] 0.21%

Cc1noc(C)c1S(=O)(=O)N(CC(=O)Nc1ccc2c(c1)OCO2)c1ccc(C(C)C)cc1
inactive: growth inhibition [1] -5.59% | growth inhibition [2] -3.17% | viability increase [3] -3.69% | viability [4] 96.4% | viability [5] 93.5% | inhibition [6] 2.64% | RAM network inhibition [7] -0.06%

Nc1c(C(=O)c2ccc(Br)s2)oc2ccccc12
inactive: growth inhibition [1] -9.21% | growth inhibition [2] -4.51% | viability increase [3] -5.46% | viability [4] 88.8% | viability [5] 88.7% | inhibition [6] -0.045% | RAM network inhibition [7] 2.7%

Cn1cccc1Cc1nnc(SCC(=O)N2CCCCCC2)n1CCc1ccccc1
inactive: growth inhibition [1] 10% | growth inhibition [2] 25.7% | viability increase [3] -1.8% | viability [4] 95.2% | viability [5] 96.1% | inhibition [6] 2.48% | RAM network inhibition [7] 2.94%

Cc1ccc(S(=O)(=O)N(CC(=O)N2CCCC2)C2CCCCC2)cc1
inactive: growth inhibition [1] -1.14% | growth inhibition [2] 10.9% | viability increase [3] -1.79% | viability [4] 99% | viability [5] 95% | inhibition [6] 0.685% | RAM network inhibition [7] 2.21%

Cc1c(C(=O)NCc2ccc3c(c2)OCO3)oc2ccc(S(=O)(=O)N3CCC(C)CC3)cc12
inactive: growth inhibition [1] -11.5% | growth inhibition [2] -16.7% | viability increase [3] 0.73% | viability [4] 74.7% | viability [5] 73% | inhibition [6] 2.39% | RAM network inhibition [7] 11.2%
